Experimental data pooled from the literature.
Protocols differ between the studies behind these lines.
Target: Focal adhesion kinase 1 (PTK2, Homo sapiens, UniProt Q05397)

| Structure (SMILES) | test | conditions | remaining binding [%] |
| --- | --- | --- | --- |
| C[C@H]1CCN(c2nccc(-c3cnn4ncccc34)n2)C1 | binding | 1 µM | 100 |
| O=C1CCc2cc(Nc3cc(OC4CCOCC4)c([N+](=O)[O-])cc3Cl)ccc2N1 | cell-free assay, competition with immobilised ligand | 1 µM | 100 |
| Nc1ncc2c(n1)-c1c([nH]c3ccc(C#CC4CC4)cc13)CCCC2 | binding, competition with immobilised ligand | 1 µM | 91 |
| CC(=O)C1=C(C)N(c2cccc(C(F)(F)F)c2)C(=O)N[C@@H]1c1ccc(C#N)nc1 | cell-free assay, competition with immobilised ligand | 1 µM | 100 |
| c1cncc(-c2cccc(Nc3nccc(NC4CCCCC4)n3)c2)c1 | binding, competition with immobilised ligand | 10 µM | 67 |
| CNC(=O)Nc1ccc2c(c1)[C@@]1(CC2)OC(=O)N(CC(=O)N(Cc2ccc(F)cc2)[C@@H](C)C(F)(F)F)C1=O | cell-free assay, competition with immobilised ligand | 1 µM | 100 |
| Cc1cc(-c2cc(C(F)(F)F)ccc2O[C@H]2C[C@@]2(CNS(=O)(=O)c2ccc([N+](=O)[O-])cc2)c2ccc(F)cc2F)[nH]n1 | cell-free assay, competition with immobilised ligand | 0.3 µM | 22 |
| C[C@@H]1CN(c2ccc3ncc(-c4ccc5[nH]nc(C6CC6)c5c4)n3n2)C[C@H](C)O1 | binding, competition with immobilised ligand | 0.5 µM | 100 |
| O=C(c1ccc(Nc2ncc(Cl)c(-c3cc4ccccc4s3)n2)cc1)N1CCC(N2CCCC2)CC1 | binding, competition with immobilised ligand | 1 µM | 78 |
| CN(C)c1ncc(F)c(-c2cnn3ncccc23)n1 | binding | 1 µM | 100 |
| CCN1CCN(Cc2ccc(C(=O)Nc3ccc(C)c(Oc4ccc5c(c4)CC(=O)N5)c3)cc2C(F)(F)F)CC1 | binding, competition with immobilised ligand | 1 µM | 77 |
| FC(F)(F)Oc1cccc(-c2cnc3ccc(-c4ccncc4)nn23)c1 | cell-free assay, competition with immobilised ligand | 5 µM | 83 |
| COc1cnc(Nc2cccc(S(N)(=O)=O)c2)nc1N1CCN(c2ccccc2)C(=O)C1 | binding, competition with immobilised ligand | 1 µM | 99 |
| COc1ncc2cc3ccccc3nc2c1C#N | cell-free assay, competition with immobilised ligand | 5 µM | 100 |
| O=C(NCCCN1CCOCC1)c1ccc(Nc2nccc(-c3cc4ccccc4s3)n2)cc1 | binding, competition with immobilised ligand | 1 µM | 100 |
| N[C@H]1CCN(c2nccc(-c3cnn4ncccc34)n2)C1 | binding | 1 µM | 100 |
| O=C(O)c1cc(-c2ccc(C3CCNCC3)cc2)c2ccc(-c3ccc(C(F)(F)F)cc3)cc2c1 | cell-free assay, competition with immobilised ligand | 1 µM | 100 |
| CN(C)c1nccc(-c2cnc3ncccn23)n1 | binding | 1 µM | 100 |
| O=C(c1ccc(Nc2ncc(Cl)c(-c3ccc(Cl)s3)n2)cc1)N1CCC(N2CCCC2)CC1 | binding, competition with immobilised ligand | 1 µM | 41 |
| CCS(=O)(=O)c1cc2cc(C[C@@](O)(CC(C)(C)c3ccc(F)cc3C(N)=O)C(F)(F)F)[nH]c2cn1 | cell-free assay, competition with immobilised ligand | 1 µM | 100 |
| O=C(NCC1CCOCC1)c1n[nH]cc1NC(=O)c1c(F)cccc1F | binding, competition with immobilised ligand | 1 µM | 100 |
| O=C(N[C@H]1CCCCC/C=C\C2C[C@@]2(C(=O)O)NC(=O)[C@@H]2C[C@@H](Oc3ccncc3)CN2C1=O)OC1CCCC1 (some centres unmarked) | binding, competition with immobilised ligand | 1 µM | 97 |
| N#Cc1ccccc1CSc1nnc2c(n1)[nH]c1ccccc12 | binding, competition with immobilised ligand | 10 µM | 98 |
